Bioassay records deposited in PubChem by several laboratories.
Wee1 degr inh = inhibitors of human Wee1 degradation. P30291. HeLa Luc-Wee1K328M stability, luciferase luminescence; 100% = proteasome inhibitor MG132 effect. reporter increase, % at 5 µM. 220,000 tested, 1.2% active;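 active means activation above the mean of all tested compounds plus 3 SD, set per screening run, cut at about 8.8% in these data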;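 further: cells exposed to compound for 20 h before luminescence read; 0% = DMSO alone and 100% = MG132 at 30 µM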
FXIIa inh = factor XIIa (human) inhibition; 220,000 tested, 0.3% active; P00748; inhibition, % at 5 µM; purified FXIIa, Boc-QGR-AMC fluorogenic substrate, 2 h; AID 800; in the data active means inhibition above about 40%;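 further: 0% = enzyme with no compound and 100% = blank without enzyme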
Target sequence (P00748 20-372 limits assumed): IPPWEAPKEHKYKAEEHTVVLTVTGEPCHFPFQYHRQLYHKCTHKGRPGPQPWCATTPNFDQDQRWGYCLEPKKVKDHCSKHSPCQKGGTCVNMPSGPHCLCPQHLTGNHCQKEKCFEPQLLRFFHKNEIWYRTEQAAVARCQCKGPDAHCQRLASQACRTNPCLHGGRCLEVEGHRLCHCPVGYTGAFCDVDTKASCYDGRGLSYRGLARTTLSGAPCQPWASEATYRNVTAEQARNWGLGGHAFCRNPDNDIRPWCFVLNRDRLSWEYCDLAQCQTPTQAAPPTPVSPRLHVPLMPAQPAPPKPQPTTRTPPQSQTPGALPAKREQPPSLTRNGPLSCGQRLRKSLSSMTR
Target sequence (P00748 373-615 limits assumed): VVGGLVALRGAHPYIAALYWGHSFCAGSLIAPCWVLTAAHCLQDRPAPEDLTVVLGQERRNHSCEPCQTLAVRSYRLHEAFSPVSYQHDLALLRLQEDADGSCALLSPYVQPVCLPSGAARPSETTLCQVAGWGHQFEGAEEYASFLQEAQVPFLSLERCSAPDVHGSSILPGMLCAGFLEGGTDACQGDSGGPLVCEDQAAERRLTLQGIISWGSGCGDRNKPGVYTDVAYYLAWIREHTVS
KLK5 inh = blocks human kallikrein 5 protease activity; inhibition, % at 5 µM; Q9Y337; recombinant hK5, fluorogenic AMC substrate cleavage; AID 873; 210,000 tested, 0.59% active;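 active means inhibition of 40% or more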;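 further: 0% = enzyme controls without compound and 100% = no-enzyme blanks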
Platelet DG rel = modulates dense granule release in human platelets. human platelet-rich plasma, SFLLRN dense granule ATP release, luminescence. inhibition, %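 (compounds screened at 7.5 µM in platelet-rich plasma)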. 300,000 tested, 0.22% active. AID 1663;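 active means mean replicate score, as percent of positive control, at or above 50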
FXIa inh 1536 = blocks human coagulation factor XIa protease activity. P03951. purified FXIa, Boc-Glu-Ala-Arg-AMC fluorogenic substrate. inhibition, % at 5 µM. 220,000 tested, 0.14% active;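 active means inhibition of at least 40%; inactive means inhibition below 40%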;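 further: fluorescence of freed AMC excited at 355 nm; 0% = enzyme without compound and 100% = no enzyme blank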
Thrombin inh = blocks human thrombin protease activity | P00734 | alpha-thrombin, Boc-VPR-AMC fluorogenic substrate cleavage | inhibition, % at 5 µM | 220,000 tested, 0.26% active | AID 1046;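 active means inhibition at or above 40%; inactive means inhibition below 40%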;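 further: 0% = enzyme with no compound and 100% = wells without enzyme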
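Test system: human alpha-thrombin; medium: pH 7.5 Tris-saline with Tween 20; times: reaction at room temperature; signal: AMC fluorescence at 355 nm excitation and 460 nm emission; also added: Boc-VPR-AMC substrate, 15 µM final; dosing: one concentration per compound, 5 µM, with 0.2% DMSO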
The depositor's hits bear a star; . = no result given. Hits are enriched below; roughly 1.8% of the tested compounds scored in any of these assays.

SMILES | Wee1 degr inh | FXIIa inh | KLK5 inh | Platelet DG rel | FXIa inh 1536 | Thrombin inh
CCO[C@@H]1OC(C(=O)N2CCOCC2)=C[C@H](c2coc3ccccc3c2=O)[C@H]1CCCO | 0 | 7 | 0 | 6 | -2 | -5
CCCc1cc(C(=O)N2CCCC(N3CCN(c4ccccc4F)CC3)C2)n(C)n1 (stereo not drawn) | . | . | . | 53* | . | .
NC(=S)N(c1ccccc1)c1ccccc1 | 9.6* | 7 | -1 | -1 | -7 | 7
Cn1cc(S(=O)(=O)N2CCc3ccccc32)cc1C(=O)Nc1ccc(Cl)cc1 | . | . | . | 62* | . | .
CN(C(=O)COc1ccc([N+](=O)[O-])cc1)C1CCS(=O)(=O)C1 (stereo not drawn) | -3 | 4 | 0 | -2 | 0 | -3
CCOC(=O)N1CCN(C(=O)CCCN2C(=O)CSc3nc(C)cc(C)c32)CC1 | 1 | 32 | -20 | 53* | 21 | 1
N=C(N)c1ccc(OCCCCCOc2ccc(C(=N)N)cc2)cc1 | -4 | 46* | -1 | -2 | 10 | 25
Nc1nnc(CCOc2ccc(Cl)cc2)s1 | 3 | 21 | 44* | 4 | 16 | 24
COc1ccc(NC(=O)c2cc(N3C(=O)C4C5CCC(C5)C4C3=O)ccc2Cl)c(OC)c1 (stereo not drawn) | . | . | . | -2 | . | .
CC(C(=O)O)N1C(=O)/C(=C/C=C/c2ccco2)SC1=S (stereo not drawn) | -1 | -5 | 59* | -5 | 0 | 15
COc1cc(N/N=C/c2ccc(N(C)C)cc2)ncn1 | 4 | 3 | -3 | 57* | -3 | -3
CCn1ncc(Br)c1C(=O)Nc1ccccc1C(F)(F)F | . | . | . | -2 | . | .
C/C(CC(=O)Nc1ccc(N(C)C)cc1)=N\NC(=O)C(=O)NCc1ccccc1 | 9.9* | 13 | 18 | -1 | -2 | 3
CN(c1ccc(C(=O)N2CCN(Cc3ccccc3)CC2)cc1)S(=O)(=O)c1ccc(Cl)cc1 | . | . | . | 9 | . | .
CCCCCOC(=O)Nc1nnc(CCCCC)s1 | 2 | 47* | -21 | -5 | 4 | -8
O=c1[nH]c2cc(Cl)ccc2c(O)c1-c1cccc(Oc2ccccc2)c1 | . | . | . | -3 | . | .
C#CCOCCOCCOCCNc1nc(N2CCN(C(=O)[C@H]([C@@H](C)CC)n3cc([C@@H](N)CC(C)C)nn3)CC2)nc(N2CCN(C(=O)[C@H](CCCCN)n3cc([C@@H](N)CC(C)C)nn3)CC2)n1 | 6 | 5 | -3 | -2 | 23 | -3
CCOC(=O)c1c(SCC(=O)Nc2nc(C)cs2)nc(=O)[nH]c1C | . | . | . | 3 | . | .
O=C(c1ccccc1)c1ccc2nc(-c3ccco3)c(-c3ccco3)nc2c1 | 1 | 2 | -2 | 5 | -1 | -6
COc1ccc(/C=C(\NC(=O)c2ccc(C)cc2)C(=O)NCCCn2ccnc2)cc1OC | . | . | . | 9 | . | .
c1ccc(Cn2nnc3c(NCCN4CCOCC4)ncnc32)cc1 | 2 | 13 | 20 | 0 | 22 | 31
Cc1ccc2nc(-c3ccsc3)c(NC3CCCC3)n2c1 | 10* | 7 | 1 | 12 | 1 | -11
Cn1cc(Br)c(C(=O)Nc2sc3c(c2C#N)CCC3)n1 | 10* | 10 | -2 | 16 | -7 | -3
Cc1ccc(S(=O)(=O)NC(CC(=O)NCc2ccco2)c2ccco2)cc1 (stereo not drawn) | 2 | -2 | -30 | 1 | -13 | 7
O=C(NCc1ccco1)c1scc2c1OCCO2 | -4 | 43* | 6 | -36 | 14 | 0
SMILES | Wee1 degr inh | FXIIa inh | KLK5 inh | Platelet DG rel | FXIa inh 1536 | Thrombin inh
CCc1cccc(Oc2nn[nH]n2)c1 | -2 | 16 | 77* | 15 | 9 | 20
COC(=O)c1ccccc1NC(=O)c1c(O)c2c([nH]c1=O)CCCC2 | -2 | 0 | 7 | 6 | -5 | -9
Cc1ccc(Cl)c(OCC(=O)Nc2sc(C)c(C)c2C#N)c1 | 8.8* | 3 | -5 | 8 | 15 | 3
CC(C)C(=O)Nc1cccc(-c2cn3ccccc3n2)c1 | 1 | 10 | 24 | -11 | 7 | 24
Cc1ccc(NC(=O)CN2C(=O)S/C(=C\C(=O)Nc3ccc(Cl)cc3)C2=O)cc1 | 1 | 4 | 45* | -9 | 4 | 10
COc1ccccc1CNC(=O)c1ccc2ccccc2n1 | . | . | . | -11 | . | .
O=c1oc(-c2ccco2)nc2ccccc12 | 2 | 6 | 44* | 1 | 22 | 8
CCc1cc(=O)oc2cc(C)cc(OC(C)C(=O)NCc3ccccn3)c12 (stereo not drawn) | . | . | . | 2 | . | .
Cn1c(=O)c(=O)n(C)c2cc(S(=O)(=O)N3CCOCC3)ccc21 | 12* | 12 | -6 | -8 | -7 | -4
CCC(C)[C@H](NC(=O)Nc1ccc(C(C)=O)cc1)C(=O)OC (stereo partly drawn) | 1 | 44* | 2 | -5 | 24 | 1
O=C(c1ccco1)N(Cc1ccc2c(c1)OCO2)Cc1cc2cc3c(cc2[nH]c1=O)OCO3 | -2 | 11 | 2 | -4 | 0 | 2
O=C(O)CCNS(=O)(=O)c1ccc2c(c1)OCCCO2 | 9.8* | 6 | -2 | -3 | 13 | 17
COc1cc(C(=O)NC(=S)N(C)Cc2ccccc2)cc(OC)c1OC | 3 | 26 | 36 | 9 | 101* | 19
CSc1ccc(N=Nc2c(C)[nH]n(C)c2=O)cc1 | 2 | 13 | 3 | 2 | 4 | 4
Cc1ccnc(Nc2nc(-c3ccc(O)cc3O)cs2)c1 | . | . | . | -1 | . | .
Cc1ccsc1C(=O)N/N=C/c1ccc2c(c1)OCO2 | 1 | -1 | -7 | 66* | 4 | -4
C/C(=N/NS(=O)(=O)c1cccc([N+](=O)[O-])c1)c1ccncc1 | . | . | . | -3 | . | .
O=C(N/N=C/c1coc2ccccc2c1=O)c1cc(O)cc(O)c1 | 0 | 9 | 14 | . | 2 | 6
CCc1cc(C(=O)N2CCCC(C(=O)c3ccc(C(F)(F)F)cc3)C2)n(C)n1 (stereo not drawn) | . | . | . | -2 | . | .
Cc1ccc(-n2c(=O)c3ccccc3n(CC(=O)C(C)(C)C)c2=O)cc1 | 2 | 26 | 46* | 11 | 28 | 9
O=C(c1cccs1)n1nc(-c2ccccc2)nc1NCc1ccc(F)cc1 | 1 | 12 | 3 | 12 | 6 | 3
O=c1c2oc3ccccc3c2ncn1Cc1ccc(F)cc1 | 5 | 11 | 0 | -2 | 4 | -8
O=C(Nc1ccc(C2SCCS2)cc1)c1ccccc1 | 10* | -2 | -1 | 5 | -2 | -4
CN(C)c1ccc(/C=N/c2cc(-c3ccccc3)nn2-c2ccccc2)cc1 | -1 | 21 | -5 | -2 | 0 | 4
Cn1c(N=Nc2ccccc2)nc2ccccc21 | 6 | 10 | -18 | 72* | 12 | 0
O=C(/C=C/Nc1ccccc1Br)c1ccccn1 | -2 | 11 | 20 | 54* | 1 | -5
Cc1ccc(Oc2nn[nH]n2)cc1 | 0 | -9 | -1 | 5 | -11 | -5
O=C(Nc1ccc(Cl)c(C(F)(F)F)c1)N1CCCC(O)C1 (stereo not drawn) | -1 | 42* | 2 | 3 | 3 | -3
COc1ccc(OC)c(S(=O)(=O)N2CCC(C(=O)Nc3ccccc3)CC2)c1 | 0 | 4 | -1 | 3 | 0 | 1
O=C1CC(C(=O)Nc2ccccc2)C2(CCCC2)O1 (stereo not drawn) | 4 | -13 | -7 | -1 | -16 | -4
